Here are results for 10 compounds from ChEMBL document CHEMBL3244297, “In vitro antiplaque properties of a series of alkyl bis(biguanides)” (1978).

Structures are written as SMILES.

Holding throughout (assay type): functional
Assay [1] concerns Actinomyces naeslundii. Put plainly: Antiplaque activity against Actinomyces naeslundii ATCC 12104 assessed as growth inhibition of adherent cells on saliva coated bovine tooth slabs. In short, it runs like this: (§1)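 Tooth slabs were treated with the test agents at a series of molar concentrations. The value is the lowest molar concentration (M × 10⁴) that gave >90% inhibition of growth of adherent cells, based on triplicate sets.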

The subject of assay [2] is Streptococcus mutans. Put plainly: Antiplaque activity against wild type Streptococcus mutans 6715-13 assessed as growth inhibition of adherent cells on saliva coated bovine tooth slabs. In short, it runs like this:
as §1

For assay [3], the system named is Actinomyces viscosus. Put plainly: Antiplaque activity against Actinomyces viscosus M-100-2000 assessed as growth inhibition of adherent cells on saliva coated bovine tooth slabs. In short, it runs like this: as §1
Assay [4] concerns Streptococcus mutans. Put plainly: Antibacterial activity against wild type Streptococcus mutans 6715-13 assessed as growth inhibition by tube dilution assay. In short, it runs like this:
(§2)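 Standard tube dilution assay, modified so that adherent cells were dispersed before cell density was read spectrophotometrically at 540 nm. The value is the minimum inhibitory concentration, given in molar units.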

The test system of assay [5] is Actinomyces naeslundii. Put plainly: Antibacterial activity against Actinomyces naeslundii ATCC 12104 assessed as growth inhibition by tube dilution assay. The procedure, abridged:
as §2

Assay [6] has as its system Actinomyces viscosus. Put plainly: Antibacterial activity against Actinomyces viscosus M-100-2000 assessed as growth inhibition by tube dilution assay. The procedure, abridged:
as §2

By MIC is commonly meant the least concentration at which growth counts as inhibited. As for `N=C(NCCCCCCNC(=N)NC(=N)Nc1ccc(Cl)cc1)NC(=N)Nc1ccc(Cl)cc1.O=C(O)[C@H](O)[C@@H](O)[C@H](O)[C@H](O)CO`, the “MIC>90” value in assay [1] is on record as over 100 ×10⁻⁴ M; in assay [2], 10 ×10⁻⁴ M; in assay [3], over 10 ×10⁻⁴ M. Besides, the minimum inhibitory concentration (MIC) in assay [4], in assay [5] and in assay [6] was 10 µM in each case.

As for `CCCCCC(CC)CNC(=N)NC(=N)NCCCCNC(=N)NC(=N)NCC(CC)CCCCC.Cl` (stereo not given), the “MIC>90” value came out at 0.5 ×10⁻⁴ M in assay [1], 100 ×10⁻⁴ M in assay [2] and 10 ×10⁻⁴ M in assay [3]. For the same compound, the minimal inhibitory concentration (MIC) in assay [4], in assay [5] and in assay [6] was 10 µM each time.

With `CCCCCCCCCNC(=N)NC(=N)NCCCCNC(=N)NC(=N)NCCCCCCCCC.Cl`, the “MIC>90” value in assay [1] is reported as 1 ×10⁻⁴ M; in assay [2] it was 70 ×10⁻⁴ M; in assay [3], 10 ×10⁻⁴ M. For the same compound, the MIC in assay [4] amounted to 100 µM; in assay [5], 10 µM; in assay [6] it was 10 µM.

For `CCCCCCCCNC(=N)NC(=N)NCCCCCCNC(=N)NC(=N)NCCCCCCCC.Cl`, the results for the “MIC>90” value in assay [1], in assay [2] and in assay [3] were 0.5 ×10⁻⁴ M, 8 ×10⁻⁴ M and 5 ×10⁻⁴ M, respectively. Further, the MIC in assay [4], in assay [5] and in assay [6] was 10 µM throughout.

For `CCCCCCCNC(=N)NC(=N)NCCCCCCCCNC(=N)NC(=N)NCCCCCCC.Cl`, the entries for the “MIC>90” value in assay [1], in assay [2] and in assay [3] were 0.5 ×10⁻⁴ M, over 10 ×10⁻⁴ M and over 10 ×10⁻⁴ M, respectively. The minimal inhibitory concentration (MIC) in assay [4], in assay [5] and in assay [6] was 10 µM in each case.

As for `CCCCCCNC(=N)NC(=N)NCCCCCCCCCCNC(=N)NC(=N)NCCCCCC.Cl`, the “MIC>90” value in assay [1] is 0.5 ×10⁻⁴ M; in assay [2] it was 10 ×10⁻⁴ M; in assay [3], over 10 ×10⁻⁴ M. For the same compound, the MIC in assay [4], in assay [5] and in assay [6] was 10 µM each time.

Regarding `CCCCCCCNC(=N)NC(=N)NCCCCCCNC(=N)NC(=N)NCCCCCCC.Cl`, the results for the “MIC>90” value in assay [1], in assay [2] and in assay [3] were 0.5 ×10⁻⁴ M, 50 ×10⁻⁴ M and over 10 ×10⁻⁴ M, respectively. Further, the MIC in assay [4] worked out at 10 µM; in assay [5], 10 µM; in assay [6] it was 1 µM.

On to `CCCCCCNC(=N)NC(=N)NCCCCCCCCNC(=N)NC(=N)NCCCCCC.Cl`, for which the “MIC>90” value in assay [1] is listed as 1 ×10⁻⁴ M; in assay [2], 3 ×10⁻⁴ M; in assay [3], over 10 ×10⁻⁴ M. In addition, the values for the MIC in assay [4], in assay [5] and in assay [6] were 10 µM, 10 µM and 1 µM, respectively.

Regarding `CCCCCCNC(=N)NC(=N)NCCCCCCNC(=N)NC(=N)NCCCCCC.Cl`, the “MIC>90” value in assay [1] is on record as 0.8 ×10⁻⁴ M; in assay [2], 100 ×10⁻⁴ M; in assay [3] it was 0.8 ×10⁻⁴ M. Further, the values for the minimum inhibitory concentration (MIC) in assay [4], in assay [5] and in assay [6] were 10 µM, 10 µM and 1 µM, respectively.

As for `CCCCC(CC)CNC(=N)NC(=N)NCCCCCCNC(=N)NC(=N)NCC(CC)CCCC.Cl.Cl` (stereo not given) [ALEXIDINE DIHYDROCHLORIDE], the entries for the “MIC>90” value in assay [1], in assay [2] and in assay [3] were 5 ×10⁻⁴ M, over 100 ×10⁻⁴ M and 0.5 ×10⁻⁴ M, respectively. For the same compound, the MIC in assay [4] was 10 µM; in assay [5], 10 µM; in assay [6], 0.1 µM.
